Results published in ChEMBL document CHEMBL4477209, “Indole-2-carboxamide-based MmpL3 Inhibitors Show Exceptional Antitubercular Activity in an Animal Model of Tuberculosis Infection” (J Med Chem, 2016).
Converted amounts (≈) assume the structure as drawn. The source made the active and inactive calls. The calls are words filed in the database; no cut-off is given here.

Columns and labels:
[1] = system: Mycobacterium tuberculosis; assay: Antimycobacterial activity against Mycobacterium tuberculosis H37Rv grown on serum isolated from 10 mg/kg, po treated BALB/c mouse for 30 to 120 mins assessed as reduction in bacterial growth followed by bacterial addition incubated for 7 days by alamar blue reagent based serum inhibition titration assay; type: functional, organism-based
In short: (§1)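 Six-week-old female BALB/c mice (20 g) given one oral dose as suspension in 0.5% CMC in water; isoniazid 10 mg/kg as positive control, vehicle as negative. Serum collected at 30, 60 and 120 min, pooled from three mice per time point, 2-fold serially diluted. 10^4 CFU H37Rv added per well, 7 days at 37 °C. alamarBlue added for 16−18 h, fluorescence read at Ex544/Em590 and plotted against serum titration.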

[2] = Oral bioavailability in BALB/c mouse at 10 mg/kg administered for 30 to 120 mins followed by Mycobacterium tuberculosis H37Rv addition to compound treated serum incubated for 7 days by alamar blue reagent based serum inhibition titration assay; type: ADME, organism-based; settings: in vivo; in short: as §1
[3] = system: Mycobacterium tuberculosis H37Rv; assay: Inhibition of MmpL3 in clinical isolates of drug sensitive Mycobacterium tuberculosis H37Rv after 7 to 14 days by alamar blue assay
[4] = Mutagenicity in Salmonella typhimurium TA98 assessed as increase in ratio of revertant colonies in presence of S9 liver fraction relative to control; type: toxicity, subcellular; settings: salmonella enterica subsp. enterica serovar typhimurium
[5] = molecular target: T1, Nuclear receptor subfamily 1 group I member 3 (Homo sapiens, UniProt Q14994); assay: Transactivation of CAR (unknown origin) assessed as upregulation of CYP2B6; type: ADME
T1 sequence (Q14994 whole entry): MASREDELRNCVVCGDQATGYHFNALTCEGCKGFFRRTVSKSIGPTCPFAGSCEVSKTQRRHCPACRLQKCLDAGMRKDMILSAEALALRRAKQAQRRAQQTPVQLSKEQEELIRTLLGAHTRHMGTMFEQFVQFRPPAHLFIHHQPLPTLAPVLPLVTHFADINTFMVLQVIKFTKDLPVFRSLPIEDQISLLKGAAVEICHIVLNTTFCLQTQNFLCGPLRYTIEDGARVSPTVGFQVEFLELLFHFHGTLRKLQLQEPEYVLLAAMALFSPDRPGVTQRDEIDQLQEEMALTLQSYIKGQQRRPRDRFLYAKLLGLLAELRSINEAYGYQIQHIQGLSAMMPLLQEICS
In short: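 Nuclear receptor reporter-gene induction assay, with reporters coupled to PXR, CAR or AhR. Compound was tested at 0.1–1, 3 and 8 μg/mL. Positive controls were rifampin for PXR, CITCO for CAR and 3-methylcholanthrene for AhR.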

NNC(=O)c1ccncc1 [ISONIAZID]
Activity [1]: Active | Drug uptake [2]: Active | MIC90 [3]: 0.29 µM (≈ 0.0398 µg/mL)

Nc1ccc2cc3ccccc3cc2c1 [2-AMINOANTHRACENE]
fold change (FC) [4]: 173

Clc1ccc(-c2nc3sccn3c2/C=N/OCc2ccc(Cl)c(Cl)c2)cc1
Activity [5]: Active
